pIC50, pKd: −log10 of the molar value.
Assays:
[1] = target: T1, Eukaryotic initiation factor 4A-III (Homo sapiens, UniProt P38919); experiment: Binding affinity to full-length human recombinant His6-tagged eIF4A3 expressed in Escherichia coli BL21(DE3) assessed as association rate constant by surface plasmon resonance assay
Summary of the method: (§1)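 eIF4A3 amine-coupled to a CM7 sensor chip (5000–10 000 RU) in HBS-P+ with 1 mM DTT. Binding was run at 25 °C in 20 mM Tris-HCl pH 8.0, 150 mM NaCl, 0.2 mM TCEP, 0.02% P20 and 1–2% DMSO. Compound series of 6–12 concentrations were injected for 60–120 s at 50 μL/min, with dissociation followed for 120–1200 s. Sensorgrams were double-referenced and globally fitted to a 1:1 model.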

[2] = target: T1, Eukaryotic initiation factor 4A-III; experiment: Inhibition of eIF4A3 (unknown origin) expressed in HEK293T cells assessed as NMD suppression at 3 uM after 6 hrs by luciferase reporter gene assay relative to control; type: cell-based
Summary of the method: (§2)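 HEK293T cells were co-transfected (Lipofectamine LTX) with the pGL4.12 SV40-Luc2CP-BGG NMD reporter and a pRL-TK renilla control. After 24 h of transfection, cells were treated with compound for 6 h. Firefly/renilla luciferase ratio was measured by dual-luciferase assay and normalized to DMSO-treated cells, n = 2.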

[3] = target: T1, Eukaryotic initiation factor 4A-III; experiment: Binding affinity to full-length human recombinant His6-tagged eIF4A3 expressed in Escherichia coli BL21(DE3) assessed as dissociation rate constant by surface plasmon resonance assay; summary of the method: as §1
[4] = target: T1, Eukaryotic initiation factor 4A-III; experiment: Binding affinity to full-length human recombinant His6-tagged eIF4A3 expressed in Escherichia coli BL21(DE3) assessed as dissociation half life by surface plasmon resonance assay; summary of the method: as §1
[5] = target: Eukaryotic initiation factor 4A-II (Homo sapiens, UniProt Q14240); experiment: Inhibition of eIF4G-induced human recombinant His6-tagged eIF4A2 RNA dependent ATPase activity using single stranded poly(U) RNA as substrate after 40 mins by ADP-Glo luminescence assay
Eukaryotic initiation factor 4A-II, sequence (Q14240 whole entry): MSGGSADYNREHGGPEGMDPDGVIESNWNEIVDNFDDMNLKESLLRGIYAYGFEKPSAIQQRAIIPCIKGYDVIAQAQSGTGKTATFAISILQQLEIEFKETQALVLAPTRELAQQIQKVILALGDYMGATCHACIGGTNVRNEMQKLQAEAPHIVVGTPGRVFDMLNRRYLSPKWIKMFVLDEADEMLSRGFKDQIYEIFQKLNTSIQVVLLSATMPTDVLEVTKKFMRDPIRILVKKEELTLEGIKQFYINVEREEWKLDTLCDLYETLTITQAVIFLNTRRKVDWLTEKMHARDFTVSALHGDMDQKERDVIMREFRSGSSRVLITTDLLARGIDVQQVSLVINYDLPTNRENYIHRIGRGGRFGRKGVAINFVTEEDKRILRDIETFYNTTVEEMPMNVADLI
Summary of the method: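 eIF4A2 was a purchased His-tagged human protein, used at 100 nM with equimolar eIF4B and eIF4G. Substrates were 20 μM ATP and 3.0 μg/mL poly(U), both at Km. The reaction was started with enzyme in Tris-HCl pH 7.5/MgCl2/KCl/DTT/Tween20 buffer and run 40 min at room temperature. ADP-Glo read-out, with the no-enzyme control set as 100% inhibition.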

[6] = target: T2, ATP-dependent RNA helicase DHX29 (Homo sapiens, UniProt Q7Z478); experiment: Inhibition of human recombinant full-length FLAG-His-tagged DHX29 RNA dependent ATPase activity expressed in baculovirus infected Sf9 insect cells using single stranded poly(U) RNA as substrate after 30 mins by ADP-Glo luminescence assay
T2 sequence (Q7Z478 whole entry): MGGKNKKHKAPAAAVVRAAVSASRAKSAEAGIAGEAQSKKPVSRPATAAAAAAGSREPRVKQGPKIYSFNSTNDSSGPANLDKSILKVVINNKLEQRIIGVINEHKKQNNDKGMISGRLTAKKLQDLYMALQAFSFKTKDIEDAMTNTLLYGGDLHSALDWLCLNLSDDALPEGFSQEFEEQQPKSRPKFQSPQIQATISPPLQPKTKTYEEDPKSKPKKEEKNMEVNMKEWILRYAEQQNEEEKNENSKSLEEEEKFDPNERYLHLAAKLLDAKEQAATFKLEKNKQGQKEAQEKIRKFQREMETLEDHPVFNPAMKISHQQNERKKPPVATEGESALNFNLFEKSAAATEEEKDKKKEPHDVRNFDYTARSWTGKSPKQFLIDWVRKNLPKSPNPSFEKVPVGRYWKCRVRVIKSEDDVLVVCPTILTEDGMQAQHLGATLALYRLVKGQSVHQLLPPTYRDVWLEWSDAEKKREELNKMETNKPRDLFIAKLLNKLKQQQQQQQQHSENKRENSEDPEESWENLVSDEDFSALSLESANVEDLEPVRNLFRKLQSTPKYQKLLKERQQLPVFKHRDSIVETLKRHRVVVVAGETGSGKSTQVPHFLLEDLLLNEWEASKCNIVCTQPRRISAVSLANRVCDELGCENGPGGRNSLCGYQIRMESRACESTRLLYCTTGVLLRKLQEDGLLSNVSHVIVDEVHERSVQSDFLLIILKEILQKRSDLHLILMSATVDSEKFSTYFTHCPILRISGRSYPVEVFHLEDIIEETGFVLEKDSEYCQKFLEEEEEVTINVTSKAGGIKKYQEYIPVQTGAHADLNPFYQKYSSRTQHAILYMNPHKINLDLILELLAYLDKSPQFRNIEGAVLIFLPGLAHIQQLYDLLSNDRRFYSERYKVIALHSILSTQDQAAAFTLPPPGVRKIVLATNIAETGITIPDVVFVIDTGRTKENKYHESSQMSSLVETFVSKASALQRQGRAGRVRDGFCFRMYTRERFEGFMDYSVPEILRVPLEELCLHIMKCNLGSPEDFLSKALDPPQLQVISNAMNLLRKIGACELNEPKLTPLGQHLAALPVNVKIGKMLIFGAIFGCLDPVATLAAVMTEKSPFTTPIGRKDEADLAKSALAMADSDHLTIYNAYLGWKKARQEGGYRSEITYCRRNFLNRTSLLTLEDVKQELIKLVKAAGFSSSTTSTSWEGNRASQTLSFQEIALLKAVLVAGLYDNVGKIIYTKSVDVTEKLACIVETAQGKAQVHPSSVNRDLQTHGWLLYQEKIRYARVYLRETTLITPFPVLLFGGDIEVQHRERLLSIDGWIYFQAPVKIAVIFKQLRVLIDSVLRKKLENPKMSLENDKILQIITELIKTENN
Summary of the method: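 DHX29 was Ni-NTA and Superdex 200 purified and used at 6.4 nM. Substrates were 30 μM ATP and 1.8 μg/mL poly(U), both at Km. Run in pH 7.5 Tris/MgCl2/KCl/DTT/Tween20 buffer, started with enzyme, 30 min at room temperature. ADP detected by ADP-Glo luminescence, with no-enzyme wells as 100% inhibition.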

[7] = target: T1, Eukaryotic initiation factor 4A-III; experiment: Inhibition of eIF4A3 (unknown origin) expressed in HEK293T cells assessed as NMD suppression at 10 uM after 6 hrs by luciferase reporter gene assay relative to control; type: cell-based; summary of the method: as §2
[8] = target: Eukaryotic initiation factor 4A-I (Homo sapiens, UniProt P60842); experiment: Inhibition of eIF4G-induced full-length human recombinant His6-tagged eIF4A1 RNA dependent ATPase activity expressed in Escherichia coli BL21(DE3) using single stranded poly(U) RNA as substrate after 40 mins by ADP-Glo luminescence assay
Eukaryotic initiation factor 4A-I, sequence (P60842 whole entry): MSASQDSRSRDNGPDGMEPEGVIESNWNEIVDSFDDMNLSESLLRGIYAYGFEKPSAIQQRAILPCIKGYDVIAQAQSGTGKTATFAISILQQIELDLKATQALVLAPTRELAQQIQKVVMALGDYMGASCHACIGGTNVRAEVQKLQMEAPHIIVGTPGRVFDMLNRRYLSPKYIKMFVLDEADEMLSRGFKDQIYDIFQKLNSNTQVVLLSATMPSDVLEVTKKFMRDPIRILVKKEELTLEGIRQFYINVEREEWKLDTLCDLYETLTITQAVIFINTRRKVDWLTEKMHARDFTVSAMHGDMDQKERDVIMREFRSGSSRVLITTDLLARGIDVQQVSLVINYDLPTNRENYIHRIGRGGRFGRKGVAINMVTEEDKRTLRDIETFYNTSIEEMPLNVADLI
Summary of the method: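 100 nM eIF4A1 with equimolar eIF4B and eIF4G, 35 μM ATP and 1.5 μg/mL poly(U), both at Km. Buffer: Tris-HCl pH 7.5, MgCl2, KCl, DTT, Tween20. The reaction was started with enzyme and run 40 min at room temperature, with ADP read by ADP-Glo luminescence. No-enzyme wells were set as 100% inhibition.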

[9] = target: T1, Eukaryotic initiation factor 4A-III; experiment: Inhibition of MLN51-induced full-length human recombinant His6-tagged eIF4A3 RNA dependent ATPase activity expressed in Escherichia coli BL21(DE3) using single stranded poly(U) RNA as substrate after 30 mins by ADP-Glo luminescence assay
Summary of the method: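 ADP-Glo luminescence read-out with 150 nM eIF4A3 plus an equimolar amount of MLN51. Substrates were 35 μM ATP and 1.5 μg/mL poly(U), both at Km. Buffer: 20 mM Tris-HCl pH 7.5, 2.5 mM MgCl2, 100 mM KCl, 1 mM DTT, 0.01% Tween20. Enzyme was added last to start the reaction, then incubated 30 min at room temperature. No-enzyme wells were taken as 100% inhibition and the complete reaction as 0%.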

[10] = target: U5 small nuclear ribonucleoprotein 200 kDa helicase (Homo sapiens, UniProt O75643); experiment: Inhibition of human recombinant full-length His-tagged BRR2 RNA dependent ATPase activity expressed in baculovirus infected Sf9 insect cells using single stranded poly(U) RNA as substrate after 30 mins by ADP-Glo luminescence assay
U5 small nuclear ribonucleoprotein 200 kDa helicase, sequence (O75643 whole entry): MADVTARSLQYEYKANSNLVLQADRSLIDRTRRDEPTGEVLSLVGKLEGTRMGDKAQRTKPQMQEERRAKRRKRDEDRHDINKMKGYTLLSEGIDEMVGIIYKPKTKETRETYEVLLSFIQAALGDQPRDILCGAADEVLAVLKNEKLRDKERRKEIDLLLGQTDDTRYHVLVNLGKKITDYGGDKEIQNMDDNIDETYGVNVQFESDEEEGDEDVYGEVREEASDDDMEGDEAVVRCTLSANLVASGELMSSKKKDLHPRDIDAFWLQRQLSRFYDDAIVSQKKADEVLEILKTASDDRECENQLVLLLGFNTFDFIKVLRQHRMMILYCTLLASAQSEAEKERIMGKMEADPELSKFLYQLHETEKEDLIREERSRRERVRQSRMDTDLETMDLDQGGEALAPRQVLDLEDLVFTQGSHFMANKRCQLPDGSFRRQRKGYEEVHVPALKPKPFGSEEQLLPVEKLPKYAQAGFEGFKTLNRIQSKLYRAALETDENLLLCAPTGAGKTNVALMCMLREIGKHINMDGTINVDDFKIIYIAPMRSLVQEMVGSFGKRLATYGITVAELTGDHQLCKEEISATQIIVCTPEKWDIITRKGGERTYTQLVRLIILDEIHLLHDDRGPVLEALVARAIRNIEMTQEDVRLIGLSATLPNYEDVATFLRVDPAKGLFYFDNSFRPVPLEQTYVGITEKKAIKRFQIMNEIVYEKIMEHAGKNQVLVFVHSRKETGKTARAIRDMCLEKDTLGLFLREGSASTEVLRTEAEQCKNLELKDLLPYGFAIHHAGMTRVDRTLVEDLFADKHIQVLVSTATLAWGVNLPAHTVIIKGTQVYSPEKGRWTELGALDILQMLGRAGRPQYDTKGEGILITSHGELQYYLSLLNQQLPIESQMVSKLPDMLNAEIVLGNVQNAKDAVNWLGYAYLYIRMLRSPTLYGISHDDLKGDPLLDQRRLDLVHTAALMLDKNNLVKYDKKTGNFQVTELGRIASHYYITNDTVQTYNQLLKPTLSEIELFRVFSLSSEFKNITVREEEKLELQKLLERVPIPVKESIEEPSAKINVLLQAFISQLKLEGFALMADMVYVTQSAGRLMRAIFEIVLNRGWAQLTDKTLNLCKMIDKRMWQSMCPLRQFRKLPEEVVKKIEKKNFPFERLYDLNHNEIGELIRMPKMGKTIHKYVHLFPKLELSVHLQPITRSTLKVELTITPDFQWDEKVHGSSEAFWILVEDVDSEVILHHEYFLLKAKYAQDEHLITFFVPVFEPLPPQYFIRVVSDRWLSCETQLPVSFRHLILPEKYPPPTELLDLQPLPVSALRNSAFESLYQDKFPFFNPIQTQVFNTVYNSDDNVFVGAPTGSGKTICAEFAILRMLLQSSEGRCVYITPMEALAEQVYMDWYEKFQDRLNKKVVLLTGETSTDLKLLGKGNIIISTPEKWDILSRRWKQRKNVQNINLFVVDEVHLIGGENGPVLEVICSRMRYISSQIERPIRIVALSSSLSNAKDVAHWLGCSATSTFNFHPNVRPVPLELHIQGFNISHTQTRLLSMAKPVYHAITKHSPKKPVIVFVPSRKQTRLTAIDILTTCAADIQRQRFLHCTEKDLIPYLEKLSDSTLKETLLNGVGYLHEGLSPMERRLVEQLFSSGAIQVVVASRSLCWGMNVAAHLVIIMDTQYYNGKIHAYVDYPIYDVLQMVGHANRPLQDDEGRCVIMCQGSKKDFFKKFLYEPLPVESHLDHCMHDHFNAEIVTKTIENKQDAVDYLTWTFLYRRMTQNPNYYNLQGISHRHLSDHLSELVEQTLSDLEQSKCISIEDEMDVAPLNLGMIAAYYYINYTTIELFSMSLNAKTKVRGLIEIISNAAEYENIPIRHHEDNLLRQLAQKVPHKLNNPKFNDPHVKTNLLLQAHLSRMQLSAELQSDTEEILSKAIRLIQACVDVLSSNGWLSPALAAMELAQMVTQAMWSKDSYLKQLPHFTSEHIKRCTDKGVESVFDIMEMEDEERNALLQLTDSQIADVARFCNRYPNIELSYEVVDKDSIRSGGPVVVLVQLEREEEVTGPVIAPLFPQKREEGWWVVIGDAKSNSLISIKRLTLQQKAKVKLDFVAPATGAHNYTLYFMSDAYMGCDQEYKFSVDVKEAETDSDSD
Summary of the method: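 BRR2 was Ni-NTA and gel-filtration purified and used at 6.25 nM. Substrates were 20 μM ATP and 2.5 μg/mL poly(U), both at Km. Buffer: 20 mM Tris-HCl pH 7.5, 2.5 mM MgCl2, 100 mM KCl, 1 mM DTT, 0.01% Tween20. Started with enzyme and incubated 30 min at room temperature, with ADP-Glo luminescence read-out.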

[11] = target: T1, Eukaryotic initiation factor 4A-III; experiment: Binding affinity to full-length human recombinant His6-tagged eIF4A3 expressed in Escherichia coli BL21(DE3) by surface plasmon resonance assay
Summary of the method: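 eIF4A3 immobilized on CM7 chip by amine coupling (5000–10 000 RU) in HBS-P+ with 1 mM DTT. Binding run at 25 °C in 20 mM Tris-HCl pH 8.0, 150 mM NaCl, 0.2 mM TCEP, 0.02% P20, 1−2% DMSO. Compound injected at 6−12 concentrations for 60−120 s at 50 μL/min, dissociation followed 120−1200 s. Sensorgrams double-referenced, globally fitted to 1:1 model.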

T1 sequence (P38919 whole entry): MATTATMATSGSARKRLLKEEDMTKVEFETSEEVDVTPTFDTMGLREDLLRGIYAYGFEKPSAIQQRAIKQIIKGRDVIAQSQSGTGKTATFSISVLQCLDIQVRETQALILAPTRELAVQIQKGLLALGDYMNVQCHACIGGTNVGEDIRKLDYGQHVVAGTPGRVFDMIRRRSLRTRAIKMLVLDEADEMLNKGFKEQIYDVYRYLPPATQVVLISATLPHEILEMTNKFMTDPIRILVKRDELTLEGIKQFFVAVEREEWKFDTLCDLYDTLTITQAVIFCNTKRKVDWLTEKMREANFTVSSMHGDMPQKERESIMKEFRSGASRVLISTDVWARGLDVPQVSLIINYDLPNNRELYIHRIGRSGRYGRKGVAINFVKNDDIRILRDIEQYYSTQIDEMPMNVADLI

SMILES: Cc1c(C(=O)N2CCN(C(=O)c3ccc(Br)cc3)[C@@H](c3ccc(Cl)cc3)C2)cnn1-c1cccc(C#N)c1
- K [1]: 1.6 ×10⁴ /M/s
- fold change (FC) [2]: 2.72
- K [3]: 6.9 ×10⁻⁴ /s
- T1/2 [4]: 16.8 min
- pIC50 [5]: < 4.00
- pIC50 [6]: < 4.00
- fold change (FC) [7]: 3.69
- pIC50 [8]: < 4.00
- pIC50 [9]: 6.59
- pIC50 [10]: < 4.00
- pKd [11]: 7.37
